This note sets out measurements from ChEMBL document CHEMBL3352390, “Selective CB2 receptor agonists. Part 2: Structure-activity relationship studies and optimization of proline-based compounds” (Bioorg Med Chem Lett, 2015).

The nature of series [1]: Oral bioavailability in Wistar Han rat at 10 umol/kg. The format is ADME, organism-based. To be noted: in vivo. Summed up:
(§1)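 Wistar Han rats dosed orally with a suspension, at 10 mg/kg or 10 µmol/kg. Plasma taken at several time points and quantified by HPLC-MS/MS. Bioavailability derived by non-compartmental analysis.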

Series [2] is described as follows: Volume of distribution at steady state in Wistar Han rat at […], iv. It counts as ADME, organism-based. To be noted: in vivo, read-out: Vdss.
A short description of series [3]: Mean residence time in Wistar Han rat at […], iv. The format is ADME, organism-based. Particulars: in vivo.
The nature of series [4]: Ratio of drug uptake in brain to plasma of Wistar Han rat. The format is ADME. Particulars: brain and plasma, read-out: BPR.
Series [5] is described as follows: Permeability from apical to basolateral side of human Caco2 cells. The format is ADME, cell-based. Particulars: Caco-2, read-out: permeability. In general terms: Caco-2 monolayers are a common model of the intestinal barrier.
The nature of series [6]: Permeability from basolateral to apical side of human Caco2 cells. It counts as ADME, cell-based. To be noted: Caco-2, read-out: permeability.
A short description of series [7]: Volume of distribution at steady state in Wistar Han rat at 1 mg/kg, iv. Set-up: dose 1 mg/kg, route intravenous. The format is ADME, organism-based. Particulars: in vivo, read-out: Vdss. Put shortly: (§2)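 Wistar Han or Sprague Dawley rats given 1 mg/kg iv as a solution or 5 mg/kg po as a suspension. Plasma taken at several time points and quantified by HPLC-MS/MS. Parameters derived by non-compartmental analysis.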

Series [8] in a line: Mean residence time in Wistar Han rat at 1 mg/kg, iv. The format is ADME, organism-based. Particulars: in vivo. Set-up: dose 1 mg/kg, route intravenous. Put shortly: as §2
Series [9] is described as follows: Oral bioavailability in Wistar Han rat at 5 mg/kg. Particulars: in vivo. The format is ADME, organism-based. Put shortly: as §2
A short description of series [10]: Oral bioavailability in Wistar Han rat at 10 mg/kg. The format is ADME, organism-based. Particulars: in vivo. Summed up:
as §1

For orientation: bioavailability means the share of a dose that reaches the circulation, judged against a reference dose that is usually intravenous. Usually MRT stands for a mean duration of stay, worked out from the concentration-time curve. The molecule `CC(C)(C)c1cc(NC(=O)[C@@H]2CCC(=O)N2c2ccc(C(F)(F)F)cc2)on1` registered a bioavailability in series [1] of 88%. Further, in series [2], the Vd stood at 3.8 L/kg. This molecule also showed an MRT in series [3] of 6 h. Moreover, the Kp in series [4] amounted to 0.9. Further, the Papp A→B in series [5] came to 14 ×10⁻⁶ cm/s. The Papp B→A in series [6] amounted to 7.5 ×10⁻⁶ cm/s.

As for `CC(C)(C)c1cc(NC(=O)[C@@H]2C[C@@H](O)CN2CC2CCOCC2)on1` (relative stereo), the bioavailability in series [1] was 18%. Moreover, the Vd in series [2] was 1.3 L/kg. In [3], this molecule had an MRT of 0.34 h.

On to `CC(C)(C)c1cc(NC(=O)[C@@H]2CCCN2c2ccc(Cl)cc2)no1`, for which, in series [5], the Papp A→B was found to be 24 ×10⁻⁶ cm/s. Besides, the Papp B→A in [6] turned out to be 18 ×10⁻⁶ cm/s. The Vd in [7] was 7.9 L/kg. In addition, the MRT in [8] was found to be 1 h. For the same molecule, the bioavailability in series [9] was 5%.

Consider `CC(C)(C)c1cc(NC(=O)[C@@H]2CCC(=O)N2c2ccc(Cl)cc2)on1`, for which the bioavailability in series [10] was 44%. Also, the Kp in [4] came to 0.41. Besides, the Papp A→B in series [5] turned out to be 11 ×10⁻⁶ cm/s. For the same molecule, in [6], the Papp B→A was found to be 23 ×10⁻⁶ cm/s. In [7], the Vd turned out to be 4.5 L/kg. In [8], this molecule had an MRT of 1.3 h.
